Results: ChEMBL document CHEMBL3259728, “Design, synthesis and biological evaluation of some novel substituted quinazolines as antitumor agents” (2014)

What was measured:
Type in all cases: functional
Malme-3M = experiment: Cytotoxicity against human MALME-3M cells after 48 hrs by SRB assay
In short: (§1)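 NCI 60-cell-line panel of human tumour lines from nine cancer types. Continuous 48 h exposure at five 10-fold dilutions from 10^-4 to 10^-8 M, with 5-FU as positive control. SRB protein stain read spectrophotometrically at time zero, untreated control and each concentration. GI50, TGI and LC50 were derived from the [(Ti−Tz)/(C−Tz)]×100 growth relations, and out-of-range values are given as > or < the tested limits.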

DU-145 = experiment: Growth inhibition of human DU145 cells assessed as cell growth at 10^-8 M after 48 hrs by SRB assay; details: DU-145, 48 h, read-out: Activity
[1] = Growth inhibition of human OVCAR5 cells assessed as cell growth at 10^-6 M after 48 hrs by SRB assay; details: OVCAR-5, 48 h, read-out: Activity
[2] = Growth inhibition of human HCC2998 cells assessed as cell growth at 10^-6 M after 48 hrs by SRB assay; details: HCC 2998, 48 h, read-out: Activity
[3] = Growth inhibition of human HCC2998 cells assessed as cell growth at 10^-8 M after 48 hrs by SRB assay; details: HCC 2998, 48 h, read-out: Activity
[4] = Growth inhibition of human HOP92 cells assessed as cell growth at 10^-6 M after 48 hrs by SRB assay; details: HOP-92, 48 h, read-out: Activity
U-251 = experiment: Growth inhibition of human U251 cells assessed as cell growth at 10^-4 M after 48 hrs by SRB assay; details: U-251, 48 h, read-out: Activity
[5] = Growth inhibition of human OVCAR8 cells assessed as cell growth at 10^-6 M after 48 hrs by SRB assay; details: OVCAR-8, 48 h, read-out: Activity
SNB-19 = experiment: Growth inhibition of human SNB19 cells assessed as cell growth at 10^-8 M after 48 hrs by SRB assay; details: SNB-19, 48 h, read-out: Activity
RPMI-8226 = experiment: Growth inhibition of human RPMI8226 cells assessed as cell growth at 10^-5 M after 48 hrs by SRB assay; details: RPMI-8226, 48 h, read-out: Activity
SK-MEL-28 [6] = experiment: Cytotoxicity against human SK-MEL-28 cells after 48 hrs by SRB assay; details: SK-MEL-28, 48 h; in short: as §1
MDA-MB-435 [7] = experiment: Growth inhibition of human MDA-MB-435 cells assessed as cell growth at 10^-4 M after 48 hrs by SRB assay; details: MDA-MB-435, 48 h, read-out: Activity
MCF7 = experiment: Growth inhibition of human MCF7 cells assessed as cell growth at 10^-7 M after 48 hrs by SRB assay; details: MCF7, 48 h, read-out: Activity
SK-MEL-5 = experiment: Growth inhibition of human SK-MEL-5 cells assessed as cell growth at 10^-6 M after 48 hrs by SRB assay; details: SK-MEL-5, 48 h, read-out: Activity
[8] = Growth inhibition of human SF539 cells assessed as cell growth at 10^-8 M after 48 hrs by SRB assay; details: SF-539, 48 h, read-out: Activity
M14 = experiment: Growth inhibition of human M14 cells assessed as cell growth at 10^-7 M after 48 hrs by SRB assay; details: M14, 48 h, read-out: Activity
HT-29 = experiment: Growth inhibition of human HT-29 cells assessed as cell growth at 10^-7 M after 48 hrs by SRB assay; details: HT-29, 48 h, read-out: Activity
MDA-MB-231 = experiment: Growth inhibition of human MDA-MB-231 cells assessed as cell growth at 10^-4 M after 48 hrs by SRB assay; details: MDA-MB-231, 48 h, read-out: Activity
MDA-MB-468 = experiment: Growth inhibition of human MDA-MB-468 cells assessed as cell growth at 10^-7 M after 48 hrs by SRB assay; details: MDA-MB-468, 48 h, read-out: Activity
PC-3 = experiment: Growth inhibition of human PC3 cells assessed as cell growth at 10^-6 M after 48 hrs by SRB assay; details: PC-3, 48 h, read-out: Activity
NCI-H226 = experiment: Growth inhibition of human NCI-H226 cells assessed as cell growth at 10^-5 M after 48 hrs by SRB assay; details: NCI-H226, 48 h, read-out: Activity
[9] = Growth inhibition of human RXF393 cells assessed as cell growth at 10^-6 M after 48 hrs by SRB assay; details: RXF 393, 48 h, read-out: Activity
[10] = Growth inhibition of human HOP92 cells assessed as cell growth at 10^-5 M after 48 hrs by SRB assay; details: HOP-92, 48 h, read-out: Activity
SK-MEL-28 [11] = experiment: Growth inhibition of human SK-MEL-28 cells assessed as cell growth at 10^-6 M after 48 hrs by SRB assay; details: SK-MEL-28, 48 h, read-out: Activity
CCRF-CEM = experiment: Growth inhibition of human CCRF-CEM cells assessed as cell growth at 10^-5 M after 48 hrs by SRB assay; details: read-out: Activity
In short: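 Five-dose NCI panel protocol. Each dose (10^-4 to 10^-8 M, 10-fold steps) was given as 48 h continuous exposure, and protein was measured by SRB staining. Percentage growth at each level is [(Ti−Tz)/(C−Tz)]×100, where Tz is time-zero absorbance and C is untreated control.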

HCC 2998 = experiment: Cytotoxicity against human HCC2998 cells after 48 hrs by SRB assay; details: HCC 2998, 48 h; in short: as §1
SW-620 = experiment: Growth inhibition of human SW620 cells assessed as cell growth at 10^-4 M after 48 hrs by SRB assay; details: SW-620, 48 h, read-out: Activity
[12] = Growth inhibition of human OVCAR4 cells assessed as cell growth at 10^-8 M after 48 hrs by SRB assay; details: OVCAR-4, 48 h, read-out: Activity
MDA-MB-435 [13] = experiment: Cytotoxicity against human MDA-MB-435 cells after 48 hrs by SRB assay; details: MDA-MB-435, 48 h; in short: as §1
[14] = read-out: LC50 (the source's name)
[15] = read-out: pLC50 (the source's name) (converted)

## Cc1ccc(-c2nc3ccc(Cl)cc3c(=O)n2/N=C/c2ccccc2)cc1
Malme-3M; read-out: GI50
  GI50: 5.97 µM
Malme-3M; [14]
  CC50: > 100 µM
Malme-3M; read-out: TGI
  TGI: > 100 µM
Malme-3M; read-out: pGI50 (converted)
  GI50: 6.03 µM
Malme-3M; [15]
  CC50: > 100 µM
Malme-3M; read-out: pTGI
  TGI: > 100 µM
DU-145
  growth at 0.01 µM: 97%
[1]
  growth at 1 µM: 90%
[2]
  growth at 1 µM: 96%
[3]
  growth at 0.01 µM: 102%
[4]
  growth at 1 µM: 85%
U-251
  growth at 100 µM: 7%
[5]
  growth at 1 µM: 89%
SNB-19
  growth at 0.01 µM: 96%
RPMI-8226
  growth at 10 µM: 72%
SK-MEL-28 [6]; read-out: GI50
  GI50: 20.6 µM
SK-MEL-28 [6]; [14]
  CC50: > 100 µM
SK-MEL-28 [6]; read-out: TGI
  TGI: > 100 µM
SK-MEL-28 [6]; read-out: pGI50 (converted)
  GI50: 20.4 µM
SK-MEL-28 [6]; [15]
  CC50: > 100 µM
SK-MEL-28 [6]; read-out: pTGI
  TGI: > 100 µM
MDA-MB-435 [7]
  growth at 100 µM: 57%
MCF7
  growth at 0.1 µM: 90%
SK-MEL-5
  growth at 1 µM: 77%
[8]
  growth at 0.01 µM: 90%
M14
  growth at 0.1 µM: 96%
HT-29
  growth at 0.1 µM: 93%
MDA-MB-231
  growth at 100 µM: 16%
MDA-MB-468
  growth at 0.1 µM: 93%
PC-3
  growth at 1 µM: 86%
NCI-H226
  growth at 10 µM: 38%
[9]
  growth at 1 µM: 90%
[10]
  growth at 10 µM: 43%
SK-MEL-28 [11]
  growth at 1 µM: 93%
CCRF-CEM
  growth at 10 µM: 86%
HCC 2998; read-out: GI50
  GI50: > 100 µM
HCC 2998; [14]
  CC50: > 100 µM
HCC 2998; read-out: TGI
  TGI: > 100 µM
HCC 2998; read-out: pGI50 (converted)
  GI50: > 100 µM
HCC 2998; [15]
  CC50: > 100 µM
HCC 2998; read-out: pTGI
  TGI: > 100 µM
SW-620
  growth at 100 µM: 52%
[12]
  growth at 0.01 µM: 95%
MDA-MB-435 [13]; read-out: GI50
  GI50: > 100 µM
MDA-MB-435 [13]; [14]
  CC50: > 100 µM
MDA-MB-435 [13]; read-out: TGI
  TGI: > 100 µM
MDA-MB-435 [13]; read-out: pGI50 (converted)
  GI50: > 100 µM
MDA-MB-435 [13]; [15]
  CC50: > 100 µM
MDA-MB-435 [13]; read-out: pTGI
  TGI: > 100 µM
